Results collected from several papers.
Each line is one published result; the experiments were not run side by side.
Target: Phosphatidylinositol 4,5-bisphosphate 3-kinase catalytic subunit gamma isoform (PIK3CG, Homo sapiens, UniProt P48736)

`Cn1cncc1[C@](O)(COc1ccc(C#N)cc1-c1ccc(OC(F)(F)F)cc1)c1ccc(C#N)cc1` has a remaining binding of 100% (cell-free assay, competition with immobilised ligand; 1 µM).
For `Nc1ncc(-c2nc(N3CCOCC3)nc(N3CCOCC3)n2)c(C(F)F)n1`, the remaining binding was 0% (binding, competition with immobilised ligand; 10 µM).
`C#Cc1n[nH]c2c(-c3cn([C@@H](C)c4ccccc4)c(=O)[nH]c3=O)cc(F)cc12` has an inhibition of 7.4% (enzyme activity, inhibitor; 0.1 µM).
With `Cc1nn(C)cc1-c1nc2c(N3CCN(Cc4ccc(Cl)cc4)CC3)c(Cl)cnc2[nH]1` the remaining binding was 100% (binding, competition with immobilised ligand; 1 µM).
With `Cn1cc(-c2cccc(N3CCc4c(sc5c4CC(C)(C)C5)C3=O)c2CO)cc(Nc2ccncn2)c1=O` the inhibition was -1% (enzyme activity, inhibitor; 1 µM).
For `N#CC1(c2ccccn2)CCN(Cc2cc(C(=O)O)c(=O)n3ccccc23)CC1`, the remaining binding was 91% (cell-free assay, competition with immobilised ligand; 1 µM).
For `C#Cc1n[nH]c2c(-c3cn([C@@H](C)c4ccccn4)c(=O)[nH]c3=O)cc(F)cc12`, the inhibition was 1.9% (enzyme activity, inhibitor; 0.1 µM).
`COc1ncccc1-c1cnn2ccc(N3CCN(C(=O)OC(C)C)CC3)nc12` gave a remaining binding of 100% (binding, competition with immobilised ligand; 1 µM).
`Cn1cc(-c2cc(F)cc(N3CCn4c(cc5c4CCCC5)C3=O)c2CO)cc(Nc2ccc(N3CCN(C4COC4)CC3)cn2)c1=O` has an inhibition of 5% (enzyme activity, inhibitor; 0.1 µM).
